Key:
[1] = Reversal of multidrug resistance assessed as effect on calcein accumulation in MDR-human 2780 AD cells at 25 ug/ml relative to control; assay type: functional
How it was run: (§1)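 Multidrug-resistant human ovarian cancer 2780AD cells were loaded with calcein AM in the presence of test compound at 0.25, 2.5 or 25 μg/mL. Intracellular calcein, formed by enzymatic hydrolysis, was measured by fluorescence and expressed relative to a no-compound control. Values are means of triplicate determinations.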

[2] = Reversal of multidrug resistance assessed as effect on calcein accumulation in MDR-human 2780 AD cells at 0.25 ug/ml relative to control; assay type: functional; how it was run: as §1
A549 [3] = test: Inhibition of induction of ICAM1 expression in human A549 cells in presence of TNFalpha after 1 hr; assay type: functional, cell-based; conditions: A549, 1 h
How it was run: (§2)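 A549 cells (2 × 10⁴ cells/well) were pretreated with a range of compound concentrations for 1 h, then stimulated with IL-1α or TNF-α for 6 h. Surface ICAM-1 was detected with primary and secondary antibodies plus enzyme substrate, read as absorbance at 415 nm. Expression was taken as % of control after subtracting the unstimulated background. IC50 was derived from this, using triplicate cultures.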

A549 [4] = test: Viability of human A549 cells by MTT assay after 24 hrs; assay type: cell-based; conditions: A549, 24 h
How it was run: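 A549 cells were exposed to serial compound dilutions for 24 h, and viability was measured by MTT. Viability % was taken as background-corrected absorbance relative to control. IC50 was derived from this, using triplicate cultures.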

A549 [5] = test: Inhibition of induction of ICAM1 expression in human A549 cells in presence of IL1-alpha after 1 hr; assay type: functional, cell-based; conditions: A549, 1 h; how it was run: as §2
WI-38 VA13 = test: Growth inhibition of human VA13 cells; assay type: functional, cell-based
How it was run: (§3)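 Growth inhibition assayed in normal human fibroblasts WI-38, their malignant transformant VA-13, and human liver tumour HepG2 cells; IC50 reported.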

[6] = Growth inhibition of human WI38 cells; assay type: cell-based; conditions: WI-38; how it was run: as §3
[7] = Reversal of multidrug resistance assessed as effect on calcein accumulation in MDR-human 2780 AD cells at 2.5 ug/ml relative to control; assay type: functional; how it was run: as §1
HepG2 = test: Growth inhibition of human HepG2 cells; assay type: functional, cell-based; how it was run: as §3
[8] = Reversal of multidrug resistance assessed as effect on calcein accumulation in MDR-human 2780 AD cells at 25 ug/ml relative to verapamil; assay type: functional
How it was run: (§4)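 Multidrug-resistant 2780AD ovarian cancer cells were incubated with calcein AM plus test compound at 0.25, 2.5 or 25 μg/mL. Cellular calcein accumulation was read by fluorescence and expressed as a percentage of the verapamil response. Values are based on triplicate determinations.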

[9] = Reversal of multidrug resistance assessed as effect on calcein accumulation in MDR-human 2780 AD cells at 0.25 ug/ml relative to verapamil; assay type: functional; how it was run: as §4
[10] = Reversal of multidrug resistance assessed as effect on calcein accumulation in MDR-human 2780 AD cells at 2.5 ug/ml relative to verapamil; assay type: functional; how it was run: as §4

SMILES	Activity [1] [%]	Activity [2] [%]	IC50 (A549 [3]) [µM]	IC50 (A549 [4]) [µM]	IC50 (A549 [5]) [µM]	IC50 (WI-38 VA13) [µM]	IC50 [6] [µM]	Activity [7] [%]	IC50 (HepG2) [µM]	Activity [8] [%]	Activity [9] [%]	Activity [10] [%]
CO[C@@H]1C[C@H](O[C@H]2CC[C@@]3(C)[C@H](CC[C@]4(O)[C@@H]3CC[C@]3(C)[C@@H](C5=CC(=O)OC5)CC[C@@]34O)C2)O[C@H](C)[C@@H]1O	112	112	5.9	> 100	6	1.6	9.4	107	4.7	–	–	–
CO[C@H]1C[C@H](O[C@H]2CC[C@@]3(C)[C@H](CC[C@@H]4[C@@H]3CC[C@]3(C)[C@@H](C5=CC(=O)OC5)CC[C@]43O)C2)O[C@H](C)[C@@H]1O	86	89	0.16	> 100	0.2	0.8	< 0.02	83	0.14	–	–	–
COc1cccc2c1C(=O)c1c(O)c3c(c(O)c1C2=O)C[C@@](O)(C(=O)CO)C[C@@H]3O[C@H]1C[C@H](N)[C@H](O)[C@H](C)O1 [DOXORUBICIN]	–	–	–	–	–	0.4	0.7	–	1.3	–	–	–
CO[C@@H]1C[C@H](O[C@H]2CC[C@@]3(C)[C@H](CC[C@@H]4[C@@H]3CC[C@]3(C)[C@@H](C5=CC(=O)OC5)[C@@H](OC(C)=O)C[C@]43O)C2)O[C@H](C)[C@@H]1O	75	67	0.31	> 316	0.51	0.17	0.09	77	1.5	–	–	–
CO[C@@H]1C[C@H](O[C@H]2CC[C@@]3(C)[C@@H](CC[C@@H]4[C@@H]3CC[C@]3(C)[C@@H](C5=CC(=O)OC5)[C@@H](OC(C)=O)C[C@]43O)C2)O[C@H](C)[C@@H]1O	109	105	16.9	> 100	21.5	0.72	23	126	–	82	113	128
CO[C@@H]1C[C@H](O[C@H]2CC[C@@]3(C)[C@H](CC[C@@]45O[C@@]46CC[C@H](C4=CC(=O)OC4)[C@@]6(C)CC[C@H]35)C2)O[C@H](C)[C@@H]1O	112	92	–	> 316	13.9	13.4	33.1	102	76.4	–	–	–
CO[C@H]1C[C@H](O[C@H]2CC[C@@]3(C)[C@H](CC[C@@]45O[C@@]46CC=C(C4=CC(=O)OC4)[C@@]6(C)CC[C@H]35)C2)O[C@H](C)[C@@H]1O	102	99	55.4	> 100	69.3	85.7	16.3	100	81.4	–	–	–
CO[C@H]1C[C@H](O[C@H]2CC[C@@]3(C)[C@H](CC[C@@H]4[C@@H]3CC[C@]3(C)[C@@H](C5=CC(=O)OC5)[C@@H](OC(C)=O)C[C@]43O)C2)O[C@H](C)[C@@H]1O	91	90	–	> 1000	0.57	0.24	0.08	81	0.82	–	–	–
CO[C@@H]1C[C@H](O[C@H]2CC[C@@]3(C)[C@H](CC[C@@H]4[C@@H]3CC[C@]3(C)[C@@H](C5=CC(=O)OC5)CC[C@]43O)C2)O[C@H](C)[C@@H]1O	96	93	0.48	> 316	0.2	0.18	0.07	89	1.5	–	–	–
CC(=O)O[C@H]1C[C@]2(O)[C@@H]3CC[C@@H]4C[C@@H](O)CC[C@]4(C)[C@H]3CC[C@]2(C)[C@H]1C1=CC(=O)OC1	99	92	0.36	> 100	0.52	0.16	1.7	100	0.2	–	–	–
CO[C@@H]1C[C@H](O[C@H]2CC[C@@]3(C)[C@H](CC[C@@]45O[C@@]46CC=C(C4=CC(=O)OC4)[C@@]6(C)CC[C@H]35)C2)O[C@H](C)[C@@H]1O	99	88	–	> 316	133	–	–	89	–	–	–	–
CC(=O)O[C@H]1C(=O)[C@@]2(C)[C@H]([C@H](OC(=O)c3ccccc3)[C@]3(O)C[C@H](OC(=O)[C@H](O)[C@@H](NC(=O)c4ccccc4)c4ccccc4)C(C)=C1C3(C)C)[C@]1(OC(C)=O)CO[C@@H]1C[C@@H]2O [PACLITAXEL]	–	–	–	–	–	–	0.04	–	–	–	–	–
C[C@]12CC[C@H](O)C[C@H]1CC[C@@H]1[C@@H]2CC[C@]2(C)[C@@H](C3=CC(=O)OC3)CC[C@]12O [DIGITOXIGENIN]	66	86	–	> 316	0.62	1.9	11.8	74	18	–	–	–
CO[C@@H]1C[C@H](O[C@H]2CC[C@@]3(C)[C@H](CC[C@@]45O[C@@]46C[C@H]4O[C@@]4(C4=CC(=O)OC4)[C@@]6(C)CC[C@H]35)C2)O[C@H](C)[C@@H]1O	97	104	45.6	> 100	62.1	–	40.9	96	74.1	–	–	–

Source: ChEMBL document CHEMBL1146214, “Bioactive cardenolides from the stems and twigs of Nerium oleander” (J Nat Prod, 2007)
